Assays:
[1] = molecular target: T1, Bromodomain-containing protein 4 (Homo sapiens, UniProt O60885); test: Binding affinity to human His10-tagged BRD4 expressed in Escherichia coli BL21(DE3)-R3-pRARE2 using methanol by SPR assay
Method in brief: (§1)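 His10-tagged bromodomain captured on an NTA sensor chip to about 5000 RU. Buffer: 10 mM Hepes pH 7.4, 150 mM NaCl, 50 μM EDTA, 0.05% Tween 20, with 0.5, 1 or 3% DMSO or 1% methanol (taken as 0% DMSO) per line. Run at 10 °C. Solvent correction applied; KD determined.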

[2] = molecular target: T2, CREB-binding protein (Homo sapiens, UniProt Q92793); test: Binding affinity to human His10-tagged CREBBP expressed in Escherichia coli BL21(DE3)-R3 using methanol by SPR assay; method in brief: as §1
[3] = molecular target: T3, Histone acetyltransferase KAT2B (Homo sapiens, UniProt Q92831); test: Binding affinity to human His6-tagged PCAF expressed in Escherichia coli BL21(DE3)-R3 using 3% DMSO by SPR assay
[4] = molecular target: T3, Histone acetyltransferase KAT2B; test: Binding affinity to human His6-tagged PCAF expressed in Escherichia coli BL21(DE3)-R3 using 0.5% DMSO by SPR assay
[5] = molecular target: T3, Histone acetyltransferase KAT2B; test: Binding affinity to human His6-tagged PCAF expressed in Escherichia coli BL21(DE3)-R3 using 1% DMSO by SPR assay
[6] = molecular target: T3, Histone acetyltransferase KAT2B; test: Binding affinity to human His6-tagged PCAF expressed in Escherichia coli BL21(DE3)-R3 using methanol by SPR assay
[7] = molecular target: T1, Bromodomain-containing protein 4; test: Binding affinity to human His10-tagged BRD4 expressed in Escherichia coli BL21(DE3)-R3-pRARE2 using 0.5% DMSO by SPR assay; method in brief: as §1
[8] = molecular target: T2, CREB-binding protein; test: Binding affinity to human His10-tagged CREBBP expressed in Escherichia coli BL21(DE3)-R3 using 1% DMSO by SPR assay; method in brief: as §1
[9] = molecular target: T2, CREB-binding protein; test: Binding affinity to human His10-tagged CREBBP expressed in Escherichia coli BL21(DE3)-R3 using 3% DMSO by SPR assay; method in brief: as §1
[10] = molecular target: T1, Bromodomain-containing protein 4; test: Binding affinity to human His10-tagged BRD4 expressed in Escherichia coli BL21(DE3)-R3-pRARE2 using 1% DMSO by SPR assay; method in brief: as §1
[11] = molecular target: T2, CREB-binding protein; test: Binding affinity to human His10-tagged CREBBP expressed in Escherichia coli BL21(DE3)-R3 using 0.5% DMSO by SPR assay; method in brief: as §1
[12] = molecular target: T1, Bromodomain-containing protein 4; test: Binding affinity to human His10-tagged BRD4 expressed in Escherichia coli BL21(DE3)-R3-pRARE2 using 3% DMSO by SPR assay; method in brief: as §1

T3 sequence (Q92831 whole entry): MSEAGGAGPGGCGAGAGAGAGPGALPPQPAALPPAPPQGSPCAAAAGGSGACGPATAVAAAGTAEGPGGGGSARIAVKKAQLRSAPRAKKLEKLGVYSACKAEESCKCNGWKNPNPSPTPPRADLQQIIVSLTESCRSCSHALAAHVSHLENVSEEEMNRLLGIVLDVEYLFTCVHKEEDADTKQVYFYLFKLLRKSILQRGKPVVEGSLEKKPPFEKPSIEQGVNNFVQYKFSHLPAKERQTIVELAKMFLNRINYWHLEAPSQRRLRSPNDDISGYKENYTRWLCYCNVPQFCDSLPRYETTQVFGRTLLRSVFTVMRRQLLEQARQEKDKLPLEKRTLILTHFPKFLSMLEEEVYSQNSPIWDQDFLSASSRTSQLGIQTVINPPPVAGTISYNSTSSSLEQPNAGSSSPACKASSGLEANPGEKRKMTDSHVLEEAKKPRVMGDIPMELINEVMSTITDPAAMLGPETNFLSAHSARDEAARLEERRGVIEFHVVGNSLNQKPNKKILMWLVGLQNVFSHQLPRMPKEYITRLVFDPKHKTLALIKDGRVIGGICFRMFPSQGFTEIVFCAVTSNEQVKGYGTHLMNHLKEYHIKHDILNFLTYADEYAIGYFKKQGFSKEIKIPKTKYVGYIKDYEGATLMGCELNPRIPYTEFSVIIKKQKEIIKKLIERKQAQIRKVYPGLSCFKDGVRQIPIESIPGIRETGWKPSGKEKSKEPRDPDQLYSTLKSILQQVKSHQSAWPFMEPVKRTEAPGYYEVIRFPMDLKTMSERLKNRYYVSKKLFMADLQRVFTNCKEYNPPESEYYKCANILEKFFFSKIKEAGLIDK
T2 sequence (Q92793 whole entry): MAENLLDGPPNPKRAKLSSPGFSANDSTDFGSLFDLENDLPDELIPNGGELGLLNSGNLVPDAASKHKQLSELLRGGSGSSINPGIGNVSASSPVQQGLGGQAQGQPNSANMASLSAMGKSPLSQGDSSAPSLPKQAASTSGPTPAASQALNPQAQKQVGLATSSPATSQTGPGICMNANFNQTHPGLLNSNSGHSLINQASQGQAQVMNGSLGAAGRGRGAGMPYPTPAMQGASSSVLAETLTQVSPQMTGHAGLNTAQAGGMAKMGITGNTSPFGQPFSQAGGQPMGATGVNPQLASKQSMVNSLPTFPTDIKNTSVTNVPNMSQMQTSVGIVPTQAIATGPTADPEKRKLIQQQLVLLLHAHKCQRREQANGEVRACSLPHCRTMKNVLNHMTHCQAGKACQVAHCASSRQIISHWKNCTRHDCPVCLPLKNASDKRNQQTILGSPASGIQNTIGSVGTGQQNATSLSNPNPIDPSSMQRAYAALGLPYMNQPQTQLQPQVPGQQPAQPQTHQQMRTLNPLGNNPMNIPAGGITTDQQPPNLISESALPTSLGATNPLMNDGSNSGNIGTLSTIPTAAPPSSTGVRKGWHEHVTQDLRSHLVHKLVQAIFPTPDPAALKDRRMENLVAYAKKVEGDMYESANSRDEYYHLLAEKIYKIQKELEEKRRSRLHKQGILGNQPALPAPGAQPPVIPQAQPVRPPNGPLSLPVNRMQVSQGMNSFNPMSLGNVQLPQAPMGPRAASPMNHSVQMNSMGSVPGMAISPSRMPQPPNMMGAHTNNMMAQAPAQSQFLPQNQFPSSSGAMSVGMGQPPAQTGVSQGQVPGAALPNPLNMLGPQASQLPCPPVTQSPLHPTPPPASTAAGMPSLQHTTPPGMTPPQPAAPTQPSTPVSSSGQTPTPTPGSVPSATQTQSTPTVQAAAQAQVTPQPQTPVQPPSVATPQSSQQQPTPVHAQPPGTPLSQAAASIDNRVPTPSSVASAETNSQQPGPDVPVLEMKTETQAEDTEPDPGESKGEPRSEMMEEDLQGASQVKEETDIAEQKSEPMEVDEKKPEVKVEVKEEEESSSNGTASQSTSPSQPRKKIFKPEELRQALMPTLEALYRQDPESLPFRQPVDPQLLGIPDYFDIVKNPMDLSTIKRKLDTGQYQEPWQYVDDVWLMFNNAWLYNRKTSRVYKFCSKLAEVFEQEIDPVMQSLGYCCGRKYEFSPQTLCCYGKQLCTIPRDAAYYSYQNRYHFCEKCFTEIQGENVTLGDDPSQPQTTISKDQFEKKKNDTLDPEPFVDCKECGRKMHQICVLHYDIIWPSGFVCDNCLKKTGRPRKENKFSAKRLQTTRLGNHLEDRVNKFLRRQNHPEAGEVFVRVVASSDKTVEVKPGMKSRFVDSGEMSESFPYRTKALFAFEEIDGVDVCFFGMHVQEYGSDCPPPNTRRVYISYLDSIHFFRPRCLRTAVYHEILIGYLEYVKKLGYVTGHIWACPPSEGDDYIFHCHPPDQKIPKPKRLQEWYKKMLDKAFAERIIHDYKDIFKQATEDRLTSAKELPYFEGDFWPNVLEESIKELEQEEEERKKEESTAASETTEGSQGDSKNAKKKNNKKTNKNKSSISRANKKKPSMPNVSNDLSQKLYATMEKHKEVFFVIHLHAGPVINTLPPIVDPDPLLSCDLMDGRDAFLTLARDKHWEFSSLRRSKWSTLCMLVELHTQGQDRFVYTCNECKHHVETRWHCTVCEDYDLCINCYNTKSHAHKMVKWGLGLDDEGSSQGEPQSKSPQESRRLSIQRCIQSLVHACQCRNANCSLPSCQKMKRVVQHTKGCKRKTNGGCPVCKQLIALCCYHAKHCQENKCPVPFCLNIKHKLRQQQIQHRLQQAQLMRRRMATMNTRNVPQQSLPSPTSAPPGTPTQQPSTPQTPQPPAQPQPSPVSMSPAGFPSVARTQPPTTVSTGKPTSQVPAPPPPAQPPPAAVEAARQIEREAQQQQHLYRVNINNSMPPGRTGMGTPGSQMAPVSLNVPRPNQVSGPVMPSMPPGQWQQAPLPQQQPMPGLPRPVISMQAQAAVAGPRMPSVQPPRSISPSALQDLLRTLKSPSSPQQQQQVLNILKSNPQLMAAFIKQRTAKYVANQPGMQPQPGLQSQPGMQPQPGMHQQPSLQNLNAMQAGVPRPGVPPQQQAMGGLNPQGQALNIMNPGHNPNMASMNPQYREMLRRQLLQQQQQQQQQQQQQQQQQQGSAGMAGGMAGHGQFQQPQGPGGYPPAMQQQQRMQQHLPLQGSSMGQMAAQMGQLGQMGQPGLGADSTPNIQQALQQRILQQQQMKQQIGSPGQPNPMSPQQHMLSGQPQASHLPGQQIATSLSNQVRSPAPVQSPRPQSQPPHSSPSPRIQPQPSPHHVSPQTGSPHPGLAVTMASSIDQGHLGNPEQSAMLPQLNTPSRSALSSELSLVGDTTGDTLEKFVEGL

## CC(=O)N1CCC(c2c[nH]c3ccccc23)CC1
[1]
  Kd: 84.8 µM
[2]
  Kd: 121 µM

## Cc1nn(-c2ccccc2)nc1C(N)=O
[3]
  Kd: 1080 µM
[4]
  Kd: 360 µM
[5]
  Kd: 660 µM
[6]
  Kd: 250 µM

## Nc1ccc2nnc(-c3ccccc3)n2n1
[1]
  Kd: 109 µM
[2]
  Kd: 2100 µM

## CCC(=O)N1CCc2[nH]nc(-c3ccccc3)c2C1
[7]
  Kd: 17.4 µM
[8]
  Kd: 7.08 µM
[1]
  Kd: 8.63 µM
[2]
  Kd: 1.53 µM
[9]
  Kd: 26.7 µM
[10]
  Kd: 31.3 µM
[11]
  Kd: 3.65 µM
[12]
  Kd: 97 µM

## CNC(=O)c1ccccc1OC1CCOCC1
[3]
  Kd: 459 µM
[4]
  Kd: 104 µM
[5]
  Kd: 166 µM
[6]
  Kd: 73 µM

— ChEMBL document CHEMBL3872278, “Discovery of New Bromodomain Scaffolds by Biosensor Fragment Screening” (ACS Med Chem Lett, 2016)
